ChEMBL document CHEMBL1811853, “Design and evaluation of 3-aminopyrazolopyridinone kinase inhibitors inspired by the natural product indirubin” (Bioorg Med Chem, 2011)

Key:
[1] = target: T1, Protein kinase C zeta type (Homo sapiens) (UniProt Q05513); experiment: Inhibition of PKCz at 30 uM by microfluidic mobility shift assay
T1 sequence (whole entry): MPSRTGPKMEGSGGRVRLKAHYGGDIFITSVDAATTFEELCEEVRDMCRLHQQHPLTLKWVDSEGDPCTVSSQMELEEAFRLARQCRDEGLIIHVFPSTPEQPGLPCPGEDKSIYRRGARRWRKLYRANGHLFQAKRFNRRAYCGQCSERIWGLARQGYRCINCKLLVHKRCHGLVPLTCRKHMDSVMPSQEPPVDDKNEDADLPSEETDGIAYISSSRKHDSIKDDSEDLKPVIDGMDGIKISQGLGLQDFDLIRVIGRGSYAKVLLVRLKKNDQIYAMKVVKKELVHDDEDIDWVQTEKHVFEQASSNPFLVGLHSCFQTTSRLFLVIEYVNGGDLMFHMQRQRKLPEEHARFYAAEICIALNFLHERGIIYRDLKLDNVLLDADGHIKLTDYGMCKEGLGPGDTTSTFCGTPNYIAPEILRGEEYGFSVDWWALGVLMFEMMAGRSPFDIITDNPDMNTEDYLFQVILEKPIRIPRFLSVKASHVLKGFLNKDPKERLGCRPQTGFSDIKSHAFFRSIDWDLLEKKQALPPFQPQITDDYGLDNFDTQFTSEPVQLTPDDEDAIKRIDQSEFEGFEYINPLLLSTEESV
Summary of the method: (§1)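 Single-concentration screen, singlicate, 30 uM final (diluted from 1 mM DMSO solutions), fluorescently tagged peptide substrate appropriate to each kinase, ATP at apparent Km for each protein. Phosphorylated and unphosphorylated peptides separated electrophoretically; conversion is the phosphorylated peak area over the sum of both peaks. No-inhibitor and no-ATP controls; H89 reference on each plate.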

[2] = target: Mitogen-activated protein kinase 14 (Homo sapiens, UniProt Q16539); experiment: Inhibition of p38alpha at 30 uM by microfluidic mobility shift assay; summary of the method: as §1
[3] = target: Ribosomal protein S6 kinase alpha-1 (Homo sapiens) (UniProt Q15418); experiment: Inhibition of RSK1 at 30 uM by microfluidic mobility shift assay; summary of the method: as §1
[4] = target: T2, Serine/threonine-protein kinase Chk1 (Homo sapiens) (UniProt O14757); experiment: Inhibition of CHK1 at 30 uM by microfluidic mobility shift assay; summary of the method: as §1
T2 sequence (whole entry): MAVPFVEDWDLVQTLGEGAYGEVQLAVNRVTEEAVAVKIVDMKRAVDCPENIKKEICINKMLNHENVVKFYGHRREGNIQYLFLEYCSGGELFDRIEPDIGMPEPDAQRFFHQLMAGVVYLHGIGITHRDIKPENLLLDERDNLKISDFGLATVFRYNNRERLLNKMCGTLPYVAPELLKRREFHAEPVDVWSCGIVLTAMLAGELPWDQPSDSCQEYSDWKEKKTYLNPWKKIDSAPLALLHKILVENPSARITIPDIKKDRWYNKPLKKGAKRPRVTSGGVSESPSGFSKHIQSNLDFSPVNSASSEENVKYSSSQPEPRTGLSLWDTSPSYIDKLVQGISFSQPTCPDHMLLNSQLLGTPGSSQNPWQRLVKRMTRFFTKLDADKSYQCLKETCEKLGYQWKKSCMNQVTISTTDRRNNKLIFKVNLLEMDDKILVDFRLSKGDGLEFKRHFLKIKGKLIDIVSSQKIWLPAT

[5] = target: RAC-alpha serine/threonine-protein kinase (Homo sapiens) (UniProt P31749); experiment: Inhibition of AKT1 at 30 uM by microfluidic mobility shift assay; summary of the method: as §1
[6] = target: Ribosomal protein S6 kinase alpha-5 (Homo sapiens) (UniProt O75582); experiment: Inhibition of MSK1 at 30 uM by microfluidic mobility shift assay; summary of the method: as §1
[7] = target: Proto-oncogene tyrosine-protein kinase Src (Homo sapiens, UniProt P12931); experiment: Inhibition of SRC at 30 uM by microfluidic mobility shift assay; summary of the method: as §1
[8] = target: T3, Serine/threonine-protein kinase D2 (Homo sapiens) (UniProt Q9BZL6); experiment: Inhibition of PKD2 at 30 uM by microfluidic mobility shift assay; summary of the method: as §1
T3 sequence (whole entry): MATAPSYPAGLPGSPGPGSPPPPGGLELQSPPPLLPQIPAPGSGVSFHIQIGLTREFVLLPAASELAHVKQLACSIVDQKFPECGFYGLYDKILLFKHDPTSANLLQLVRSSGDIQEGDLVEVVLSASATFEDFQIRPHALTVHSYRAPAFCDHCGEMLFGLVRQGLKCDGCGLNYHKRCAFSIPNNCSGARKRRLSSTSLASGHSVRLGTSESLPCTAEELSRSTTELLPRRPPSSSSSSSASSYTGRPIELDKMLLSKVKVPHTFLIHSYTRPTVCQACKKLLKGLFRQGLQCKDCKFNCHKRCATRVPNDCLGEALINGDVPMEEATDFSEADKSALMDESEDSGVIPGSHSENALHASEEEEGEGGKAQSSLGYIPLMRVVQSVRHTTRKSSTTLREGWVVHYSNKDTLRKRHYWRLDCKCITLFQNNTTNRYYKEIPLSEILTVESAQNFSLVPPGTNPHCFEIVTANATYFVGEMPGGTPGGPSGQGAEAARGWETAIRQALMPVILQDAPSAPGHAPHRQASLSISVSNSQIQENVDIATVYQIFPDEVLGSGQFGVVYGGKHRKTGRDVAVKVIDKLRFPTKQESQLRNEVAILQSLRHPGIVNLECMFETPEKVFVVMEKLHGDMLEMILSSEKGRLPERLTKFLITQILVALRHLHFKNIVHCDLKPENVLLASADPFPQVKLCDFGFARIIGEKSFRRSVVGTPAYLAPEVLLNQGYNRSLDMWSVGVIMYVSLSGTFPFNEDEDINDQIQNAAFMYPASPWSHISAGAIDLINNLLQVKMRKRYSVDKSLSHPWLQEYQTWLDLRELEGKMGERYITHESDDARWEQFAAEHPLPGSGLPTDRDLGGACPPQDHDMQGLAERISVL

[9] = target: Tyrosine-protein kinase ABL1 (Homo sapiens, UniProt P00519); experiment: Inhibition of ABL at 30 uM by microfluidic mobility shift assay; summary of the method: as §1
[10] = target: T4, Aurora kinase A (Homo sapiens) (UniProt O14965); experiment: Inhibition of AurA at 30 uM by microfluidic mobility shift assay; summary of the method: as §1
T4 sequence (whole entry): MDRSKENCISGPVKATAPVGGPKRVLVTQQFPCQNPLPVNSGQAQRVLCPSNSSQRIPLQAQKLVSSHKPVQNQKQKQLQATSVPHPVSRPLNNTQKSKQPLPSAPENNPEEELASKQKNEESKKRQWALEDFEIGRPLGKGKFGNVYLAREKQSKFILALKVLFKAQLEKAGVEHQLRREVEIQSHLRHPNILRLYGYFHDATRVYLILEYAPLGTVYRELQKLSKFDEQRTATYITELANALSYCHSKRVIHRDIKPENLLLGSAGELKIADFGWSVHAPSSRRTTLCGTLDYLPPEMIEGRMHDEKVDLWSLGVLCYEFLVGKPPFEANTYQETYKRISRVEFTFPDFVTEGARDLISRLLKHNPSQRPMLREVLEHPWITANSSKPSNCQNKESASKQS

[11] = target: Insulin receptor (Homo sapiens) (UniProt P06213); experiment: Inhibition of INSR at 30 uM by microfluidic mobility shift assay; summary of the method: as §1
Chain of Insulin receptor (Homo sapiens) (P06213 28-758 limits assumed): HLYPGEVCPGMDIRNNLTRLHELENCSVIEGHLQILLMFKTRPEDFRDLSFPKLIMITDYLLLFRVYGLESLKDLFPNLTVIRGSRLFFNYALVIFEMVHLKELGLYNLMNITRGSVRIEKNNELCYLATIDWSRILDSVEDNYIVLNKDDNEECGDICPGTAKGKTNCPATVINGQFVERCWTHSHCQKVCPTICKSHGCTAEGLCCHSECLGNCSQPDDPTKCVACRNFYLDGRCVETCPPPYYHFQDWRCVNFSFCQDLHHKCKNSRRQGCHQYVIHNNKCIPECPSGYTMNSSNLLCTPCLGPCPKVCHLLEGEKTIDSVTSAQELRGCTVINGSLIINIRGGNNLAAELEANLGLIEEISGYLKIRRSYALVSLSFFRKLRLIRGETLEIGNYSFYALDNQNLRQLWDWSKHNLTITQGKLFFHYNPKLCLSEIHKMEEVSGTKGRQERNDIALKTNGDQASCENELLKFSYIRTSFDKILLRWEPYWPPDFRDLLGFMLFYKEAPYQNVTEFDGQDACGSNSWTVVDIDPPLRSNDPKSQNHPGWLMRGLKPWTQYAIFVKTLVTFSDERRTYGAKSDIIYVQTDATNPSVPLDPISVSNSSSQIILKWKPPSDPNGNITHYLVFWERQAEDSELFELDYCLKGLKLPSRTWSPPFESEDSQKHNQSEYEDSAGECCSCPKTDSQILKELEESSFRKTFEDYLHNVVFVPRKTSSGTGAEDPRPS
Chain of Insulin receptor (Homo sapiens) (P06213 763-1382 limits assumed): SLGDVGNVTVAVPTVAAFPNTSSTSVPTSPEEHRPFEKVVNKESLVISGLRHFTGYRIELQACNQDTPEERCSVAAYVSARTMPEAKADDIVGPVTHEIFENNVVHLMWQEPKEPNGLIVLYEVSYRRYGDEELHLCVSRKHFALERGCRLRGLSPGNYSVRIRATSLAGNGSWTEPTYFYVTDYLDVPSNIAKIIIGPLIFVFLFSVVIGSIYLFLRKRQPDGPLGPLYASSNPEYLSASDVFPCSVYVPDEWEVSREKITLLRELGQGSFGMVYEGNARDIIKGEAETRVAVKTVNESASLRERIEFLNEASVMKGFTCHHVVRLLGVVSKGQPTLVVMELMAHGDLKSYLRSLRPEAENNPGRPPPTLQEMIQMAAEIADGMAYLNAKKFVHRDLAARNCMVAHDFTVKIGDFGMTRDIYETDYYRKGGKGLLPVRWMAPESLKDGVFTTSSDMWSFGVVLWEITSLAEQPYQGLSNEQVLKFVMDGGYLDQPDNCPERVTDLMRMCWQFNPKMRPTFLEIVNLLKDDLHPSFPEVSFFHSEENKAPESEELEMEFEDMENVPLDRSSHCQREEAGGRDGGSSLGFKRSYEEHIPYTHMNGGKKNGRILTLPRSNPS

Chain of RAC-alpha serine/threonine-protein kinase (Homo sapiens) (P31749 whole entry): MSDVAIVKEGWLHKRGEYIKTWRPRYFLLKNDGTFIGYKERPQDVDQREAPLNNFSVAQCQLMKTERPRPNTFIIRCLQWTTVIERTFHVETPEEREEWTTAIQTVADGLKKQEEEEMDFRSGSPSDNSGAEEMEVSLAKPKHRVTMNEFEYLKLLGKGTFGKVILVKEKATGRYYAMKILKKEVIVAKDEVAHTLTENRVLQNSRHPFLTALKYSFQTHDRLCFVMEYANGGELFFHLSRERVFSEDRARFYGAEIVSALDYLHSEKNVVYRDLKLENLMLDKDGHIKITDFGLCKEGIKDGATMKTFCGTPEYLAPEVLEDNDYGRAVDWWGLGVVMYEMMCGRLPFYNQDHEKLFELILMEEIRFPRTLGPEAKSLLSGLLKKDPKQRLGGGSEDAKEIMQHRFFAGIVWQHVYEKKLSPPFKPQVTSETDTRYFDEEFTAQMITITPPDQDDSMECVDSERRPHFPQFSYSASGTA
Chain of Proto-oncogene tyrosine-protein kinase Src (P12931 2-536 limits assumed): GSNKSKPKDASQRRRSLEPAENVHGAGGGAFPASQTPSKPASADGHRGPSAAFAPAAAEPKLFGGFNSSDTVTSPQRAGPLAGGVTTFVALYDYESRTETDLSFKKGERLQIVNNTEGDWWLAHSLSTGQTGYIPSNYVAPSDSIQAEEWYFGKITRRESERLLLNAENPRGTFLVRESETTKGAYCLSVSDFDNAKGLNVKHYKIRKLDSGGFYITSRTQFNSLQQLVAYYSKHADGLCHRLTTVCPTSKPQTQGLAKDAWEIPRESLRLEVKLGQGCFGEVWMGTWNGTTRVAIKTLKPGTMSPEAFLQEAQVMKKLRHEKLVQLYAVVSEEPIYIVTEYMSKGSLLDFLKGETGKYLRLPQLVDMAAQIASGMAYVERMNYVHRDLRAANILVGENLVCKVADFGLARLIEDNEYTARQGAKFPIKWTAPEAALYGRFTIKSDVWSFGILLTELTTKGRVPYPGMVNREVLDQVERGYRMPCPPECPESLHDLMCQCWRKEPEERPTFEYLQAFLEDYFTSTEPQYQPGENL
Chain of Ribosomal protein S6 kinase alpha-5 (Homo sapiens) (O75582 whole entry, looked up): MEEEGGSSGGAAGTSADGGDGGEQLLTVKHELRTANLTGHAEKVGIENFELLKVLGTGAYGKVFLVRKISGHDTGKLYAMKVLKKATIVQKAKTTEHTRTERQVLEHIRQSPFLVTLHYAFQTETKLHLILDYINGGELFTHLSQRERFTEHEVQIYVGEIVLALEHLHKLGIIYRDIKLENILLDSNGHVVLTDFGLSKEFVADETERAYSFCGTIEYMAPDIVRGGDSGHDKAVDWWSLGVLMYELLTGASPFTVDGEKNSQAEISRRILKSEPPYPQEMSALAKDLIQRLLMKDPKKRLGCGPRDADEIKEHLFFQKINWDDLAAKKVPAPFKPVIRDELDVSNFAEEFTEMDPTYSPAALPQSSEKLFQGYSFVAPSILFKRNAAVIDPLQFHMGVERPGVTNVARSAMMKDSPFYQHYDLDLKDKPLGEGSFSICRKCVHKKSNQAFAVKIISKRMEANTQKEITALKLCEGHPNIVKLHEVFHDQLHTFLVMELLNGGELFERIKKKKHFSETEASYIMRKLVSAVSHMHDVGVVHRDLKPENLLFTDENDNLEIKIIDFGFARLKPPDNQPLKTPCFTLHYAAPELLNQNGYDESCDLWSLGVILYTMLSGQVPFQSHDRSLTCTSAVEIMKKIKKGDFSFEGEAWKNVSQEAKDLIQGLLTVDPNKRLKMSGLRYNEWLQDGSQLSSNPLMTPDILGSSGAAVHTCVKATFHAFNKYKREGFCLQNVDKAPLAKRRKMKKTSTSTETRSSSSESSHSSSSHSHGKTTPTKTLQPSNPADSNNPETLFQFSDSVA
Chain of Ribosomal protein S6 kinase alpha-1 (Homo sapiens) (Q15418 whole entry): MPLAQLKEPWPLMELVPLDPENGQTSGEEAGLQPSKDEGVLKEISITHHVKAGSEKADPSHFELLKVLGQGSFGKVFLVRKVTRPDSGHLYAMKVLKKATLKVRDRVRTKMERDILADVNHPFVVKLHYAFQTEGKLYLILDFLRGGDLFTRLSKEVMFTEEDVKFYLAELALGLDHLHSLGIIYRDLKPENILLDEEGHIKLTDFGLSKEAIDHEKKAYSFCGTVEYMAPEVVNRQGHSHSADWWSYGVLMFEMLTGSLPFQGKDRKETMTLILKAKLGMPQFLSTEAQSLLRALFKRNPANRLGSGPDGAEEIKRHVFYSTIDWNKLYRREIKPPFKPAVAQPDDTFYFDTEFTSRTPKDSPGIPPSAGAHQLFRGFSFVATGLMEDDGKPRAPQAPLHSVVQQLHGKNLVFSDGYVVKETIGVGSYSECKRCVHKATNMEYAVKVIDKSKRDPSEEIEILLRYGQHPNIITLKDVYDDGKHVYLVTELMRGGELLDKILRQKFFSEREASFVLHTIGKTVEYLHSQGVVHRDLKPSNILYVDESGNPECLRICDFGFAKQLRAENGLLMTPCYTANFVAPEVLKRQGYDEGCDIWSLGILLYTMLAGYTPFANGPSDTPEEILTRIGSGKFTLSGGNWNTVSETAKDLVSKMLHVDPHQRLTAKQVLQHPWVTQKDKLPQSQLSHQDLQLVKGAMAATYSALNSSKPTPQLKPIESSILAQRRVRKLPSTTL
Chain of Mitogen-activated protein kinase 14 (Q16539 whole entry): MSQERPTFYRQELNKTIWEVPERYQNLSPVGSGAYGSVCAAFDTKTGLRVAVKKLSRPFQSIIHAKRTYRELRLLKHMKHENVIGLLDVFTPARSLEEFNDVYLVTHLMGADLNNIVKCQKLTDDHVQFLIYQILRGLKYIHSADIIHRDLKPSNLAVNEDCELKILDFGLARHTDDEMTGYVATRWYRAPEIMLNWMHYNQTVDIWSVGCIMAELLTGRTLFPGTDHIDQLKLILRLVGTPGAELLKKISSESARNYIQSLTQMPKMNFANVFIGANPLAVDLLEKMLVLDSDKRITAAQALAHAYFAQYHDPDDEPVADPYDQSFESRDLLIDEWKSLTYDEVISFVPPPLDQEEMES

Compound | inhibition [1] [%] | inhibition [2] [%] | inhibition [3] [%] | inhibition [4] [%] | inhibition [5] [%] | inhibition [6] [%] | inhibition [7] [%] | inhibition [8] [%] | inhibition [9] [%] | inhibition [10] [%] | inhibition [11] [%]
Nc1c2c(=O)[nH]c(-c3ccccc3)cc2nn1-c1ccccn1 | -3 | 7 | 5 | 2 | 10 | -4 | 37 | 16 | 33 | 37 | 5
Cc1cc2[nH]nc(N)c2c(=O)[nH]1 | 10 | -7 | 6 | 7 | -3 | 56 | 14 | -1 | 12 | 23 | -2
Nc1n[nH]c2cc(-c3ccncc3)[nH]c(=O)c12 | 10 | 1 | 22 | 21 | 2 | 29 | 46 | 29 | 28 | 43 | 9
COC(=O)CCc1c(C)[nH]c(=O)c2c(N)nn(C)c12 | 14 | -1 | -5 | 2 | 5 | 7 | 13 | 5 | 11 | 9 | 3
CC(=O)Nc1nn(C)c2cc(-c3ccccc3)[nH]c(=O)c12 | 28 | 5 | 4 | 4 | -9 | 3 | 12 | 9 | 10 | 2 | 5
